The source made the active and inactive calls. No cut-off for these calls is given here. Non-standard residues stand in square brackets, D forms with d. Residues, ends and D or L forms follow the SMILES beside them. *: point of attachment. Phe(4-I) = N[C@@H](Cc1ccc(I)cc1)C(=O)O; CHN2 = [N-]=[N+]=C*
Columns and labels:
Dipeptidyl peptidase 1 [1] = biological target: T1, Dipeptidyl peptidase 1 (Homo sapiens, UniProt P53634); assay: Inhibition of human recombinant cathepsin C after 10 mins
Outline: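 Recombinant human cathepsin C at 1 nM in 25 mM MES pH 6.0, 50 mM NaCl, 5 mM DTT, with 50 μM Gly-Arg-AMC (twice Km). Enzyme preincubated with inhibitor 10 min, then substrate added, at room temperature. Fluorogenic AMC release.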

Cathepsin B = Cathepsin B (Homo sapiens, UniProt P07858); assay: Inhibition of human recombinant cathepsin B after 10 mins
Cathepsin S = Cathepsin S (Homo sapiens, UniProt P25774); assay: Inhibition of human recombinant cathepsin S after 10 mins
Procathepsin L = Procathepsin L (Homo sapiens, UniProt P07711); assay: Inhibition of human recombinant cathepsin L after 10 mins
Pro-cathepsin H = biological target: T2, Pro-cathepsin H (Homo sapiens, UniProt P09668); assay: Inhibition of human recombinant cathepsin H after 10 mins
T2 sequence (P09668 whole entry): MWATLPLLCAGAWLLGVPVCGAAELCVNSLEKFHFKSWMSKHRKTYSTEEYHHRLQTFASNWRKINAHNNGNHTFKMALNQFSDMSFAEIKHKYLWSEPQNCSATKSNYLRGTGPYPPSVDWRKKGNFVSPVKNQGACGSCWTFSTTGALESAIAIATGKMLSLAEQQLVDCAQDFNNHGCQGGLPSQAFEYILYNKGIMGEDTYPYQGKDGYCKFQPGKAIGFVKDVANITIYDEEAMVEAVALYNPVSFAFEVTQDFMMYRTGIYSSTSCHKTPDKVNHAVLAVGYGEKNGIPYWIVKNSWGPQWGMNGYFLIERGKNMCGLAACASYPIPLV

Cathepsin G [2] = biological target: T3, Cathepsin G (Homo sapiens, UniProt P08311); assay: Blockade of cathepsin G processing in human U937 cells by densitometry; assay type: cell-based, U-937
T3 sequence (P08311 whole entry): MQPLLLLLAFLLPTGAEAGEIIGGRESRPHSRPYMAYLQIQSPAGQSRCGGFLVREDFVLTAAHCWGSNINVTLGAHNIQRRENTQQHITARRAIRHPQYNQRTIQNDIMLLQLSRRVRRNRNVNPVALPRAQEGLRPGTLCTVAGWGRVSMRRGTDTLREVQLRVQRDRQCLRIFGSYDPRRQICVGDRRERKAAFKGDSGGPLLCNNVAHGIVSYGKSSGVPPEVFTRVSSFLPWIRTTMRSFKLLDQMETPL
Outline: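 U937 cells washed, plated at 2×10^6 cells/ml in methionine/glutamine-free RPMI, inhibitor or 0.5% Me₂SO added during 30 min starvation, pulsed with [³⁵S]methionine (10 μCi/ml) 30 min, re-seeded in complete medium with inhibitor and chased 3 h. Lysates bound to aprotinin-agarose 1 h at room temperature, SDS-PAGE and fluorography. CG band quantitated by densitometry as % inhibition vs vehicle.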

Neutrophil elastase [3] = biological target: T4, Neutrophil elastase (Mus musculus, UniProt Q3UP87); assay: Inhibition of neutrophil elastase activation in beta-estradiol differentiated mouse EcoM-G cells after 24 hrs; assay type: cell-based
T4 sequence (Q3UP87 whole entry): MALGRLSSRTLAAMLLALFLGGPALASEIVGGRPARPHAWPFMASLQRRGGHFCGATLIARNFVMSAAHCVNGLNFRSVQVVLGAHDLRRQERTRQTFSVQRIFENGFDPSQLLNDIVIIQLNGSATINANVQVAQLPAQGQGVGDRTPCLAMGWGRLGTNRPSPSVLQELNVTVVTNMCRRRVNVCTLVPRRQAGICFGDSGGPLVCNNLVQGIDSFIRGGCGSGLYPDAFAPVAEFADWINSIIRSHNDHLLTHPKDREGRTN
Outline: (§1)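 EcoM-G cells (cultures <3 months old) washed and seeded at 0.5×10^6 cells/ml without β-estradiol. After 24 h, compound added in Me₂SO (final 0.5%), then cells differentiated a further 24 h, harvested and lysed. NE assayed with 400 μM MeOSuc-AAPV-AMC, CG with 1 mM Suc-AAPF-pNA (405 nm, 5 min), Pr-3 with 10 μM internally quenched substrate (ex 328/em 393 nm), all from the same lysates. IC50 from four-parameter Hill fit.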

Cathepsin G [4] = biological target: T5, Cathepsin G (Mus musculus, UniProt P28293); assay: Inhibition of cathepsin G activation in beta-estradiol differentiated mouse EcoM-G cells after 24 hrs; assay type: cell-based; outline: as §1
T5 sequence (P28293 whole entry): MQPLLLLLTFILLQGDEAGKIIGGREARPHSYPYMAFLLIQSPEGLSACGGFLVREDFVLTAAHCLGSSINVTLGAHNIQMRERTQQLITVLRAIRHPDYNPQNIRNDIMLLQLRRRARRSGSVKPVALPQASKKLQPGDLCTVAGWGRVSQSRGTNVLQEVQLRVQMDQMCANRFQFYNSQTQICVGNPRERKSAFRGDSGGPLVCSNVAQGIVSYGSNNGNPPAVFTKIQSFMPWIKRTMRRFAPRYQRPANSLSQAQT

Neutrophil elastase [5] = biological target: T6, Neutrophil elastase (Homo sapiens, UniProt P08246); assay: Blockade of neutrophil elastase processing in human U937 cells after 7 days by fluorogenic substrate cleavage assay; assay type: cell-based, U-937
T6 sequence (P08246 whole entry): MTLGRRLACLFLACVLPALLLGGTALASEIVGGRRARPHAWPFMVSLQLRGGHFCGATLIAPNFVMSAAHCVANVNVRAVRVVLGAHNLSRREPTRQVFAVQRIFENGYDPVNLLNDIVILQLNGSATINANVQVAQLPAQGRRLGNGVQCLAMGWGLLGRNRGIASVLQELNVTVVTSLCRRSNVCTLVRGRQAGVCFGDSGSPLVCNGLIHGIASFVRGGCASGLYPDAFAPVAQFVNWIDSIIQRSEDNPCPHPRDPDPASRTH
Outline: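 U937 seeded at 1×10^5 cells/ml with vehicle or inhibitor, passaged and diluted 10-fold into fresh medium with compound on days 3 and 5, harvested day 7. Cells washed and lysed in 20 mM Tris pH 7.5, 100 mM NaCl, 0.2% NP-40. NE rate measured with 400 μM MeOSuc-AAPV-AMC (ex 370/em 450 nm, 10 min). % inhibition vs vehicle, four wells per point.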

Myeloblastin [6] = biological target: T7, Myeloblastin (Mus musculus, UniProt Q61096); assay: Inhibition of proteinase-3 activation in beta-estradiol differentiated mouse EcoM-G cells after 24 hrs; assay type: cell-based; outline: as §1
T7 sequence (Q61096 whole entry): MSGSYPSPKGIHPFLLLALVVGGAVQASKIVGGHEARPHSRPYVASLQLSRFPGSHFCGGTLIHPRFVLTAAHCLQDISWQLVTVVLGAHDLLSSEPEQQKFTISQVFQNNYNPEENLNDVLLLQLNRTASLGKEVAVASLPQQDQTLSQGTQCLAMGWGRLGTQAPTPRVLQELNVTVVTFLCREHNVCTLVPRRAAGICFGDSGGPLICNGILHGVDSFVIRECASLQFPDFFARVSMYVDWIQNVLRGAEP

Cathepsin G [7] = biological target: T3, Cathepsin G; assay: Inhibition of cathepsin G in human U937 cells; assay type: cell-based, U-937
[8] = biological target: Neutrophil elastase (Mus musculus) (UniProt Q3UP87); assay: Inhibition of neutrophil elastase in mouse EcoM-G cells
Dipeptidyl peptidase 1 [9] = biological target: T1, Dipeptidyl peptidase 1; assay: Inhibition of cathepsin C in human U937 cells at 1 uM after 24 hrs; assay type: cell-based; conditions: U-937
Outline: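 U937 at 0.4×10^6 cells/ml exposed 24 h to compound (final Me₂SO 0.5%), washed, lysed in 25 mM MES pH 6.0, 50 mM NaCl, 5 mM DTT, 0.2% NP-40. Protein-normalised lysate diluted 1:10 and assayed with 50 μM Gly-Arg-AMC (twice Km) at room temperature. Residual cathepsin C activity.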

U-937 [10] = assay: Cytotoxicity against human U937 cells at 1 uM after 72 hrs annexin-V propidium iodide method; assay type: functional
Outline: (§2)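 U937 plated at 0.4×10^6 cells/ml, compound in Me₂SO (final 0.5%). Cells harvested and re-seeded every 24 h in medium with freshly added inhibitor, for 72 h. Viability by annexin V-FITC/propidium iodide two-colour flow cytometry; cells negative for both stains counted viable.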

[11] = biological target: T8, Cathepsin G (Homo sapiens) (UniProt P08311); assay: Inhibition of human U937 cellular [35S]methionine-labeled cathepsin G binding to aprotinin by aprotinin-agarose silver-stained SDS-PAGE method; assay type: cell-based; conditions: U-937, in the assay text read “SDS-PAGE fluorography” for “silver-stained SDS-PAGE”
T8 sequence (whole entry): T3 sequence (P08311 whole entry)

Myeloblastin [12] = biological target: T9, Myeloblastin (Homo sapiens, UniProt P24158); assay: Inhibition of proteinase-3 in human U937 cells; assay type: cell-based, U-937
T9 sequence (P24158 whole entry): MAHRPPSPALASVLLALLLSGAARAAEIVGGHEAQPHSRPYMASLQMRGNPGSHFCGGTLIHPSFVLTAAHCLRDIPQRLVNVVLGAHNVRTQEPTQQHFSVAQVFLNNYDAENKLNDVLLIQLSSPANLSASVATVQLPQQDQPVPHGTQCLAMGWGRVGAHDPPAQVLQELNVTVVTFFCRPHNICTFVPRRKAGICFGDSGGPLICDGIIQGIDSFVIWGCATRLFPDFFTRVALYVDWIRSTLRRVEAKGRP

U-937 [13] = assay: Cytotoxicity against human U937 cells at 30 uM after 72 hrs annexin-V propidium iodide method; assay type: functional; outline: as §2

Sequence of Procathepsin L (P07711 whole entry): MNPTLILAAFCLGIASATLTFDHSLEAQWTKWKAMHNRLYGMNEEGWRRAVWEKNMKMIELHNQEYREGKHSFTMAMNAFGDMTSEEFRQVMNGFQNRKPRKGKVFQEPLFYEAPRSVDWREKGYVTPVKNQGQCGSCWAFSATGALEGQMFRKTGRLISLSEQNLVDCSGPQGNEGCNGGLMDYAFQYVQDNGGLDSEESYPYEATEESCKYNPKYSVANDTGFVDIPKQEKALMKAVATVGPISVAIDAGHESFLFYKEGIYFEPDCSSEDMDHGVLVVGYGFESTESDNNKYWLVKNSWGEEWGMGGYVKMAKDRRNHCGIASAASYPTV
T1 sequence (P53634 25-134 limits assumed): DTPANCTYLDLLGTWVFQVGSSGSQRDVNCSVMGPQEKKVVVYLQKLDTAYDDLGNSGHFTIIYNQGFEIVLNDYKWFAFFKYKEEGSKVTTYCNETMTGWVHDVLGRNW
T1 sequence (P53634 231-394 limits assumed): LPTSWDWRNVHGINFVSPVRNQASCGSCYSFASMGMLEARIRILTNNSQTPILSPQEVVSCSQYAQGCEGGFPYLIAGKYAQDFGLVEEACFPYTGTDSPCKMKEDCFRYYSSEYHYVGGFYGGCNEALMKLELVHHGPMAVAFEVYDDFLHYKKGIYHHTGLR
T1 sequence (P53634 395-463 limits assumed): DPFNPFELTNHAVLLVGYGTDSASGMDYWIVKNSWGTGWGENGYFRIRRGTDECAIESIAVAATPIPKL
Sequence of Cathepsin S (P25774 whole entry): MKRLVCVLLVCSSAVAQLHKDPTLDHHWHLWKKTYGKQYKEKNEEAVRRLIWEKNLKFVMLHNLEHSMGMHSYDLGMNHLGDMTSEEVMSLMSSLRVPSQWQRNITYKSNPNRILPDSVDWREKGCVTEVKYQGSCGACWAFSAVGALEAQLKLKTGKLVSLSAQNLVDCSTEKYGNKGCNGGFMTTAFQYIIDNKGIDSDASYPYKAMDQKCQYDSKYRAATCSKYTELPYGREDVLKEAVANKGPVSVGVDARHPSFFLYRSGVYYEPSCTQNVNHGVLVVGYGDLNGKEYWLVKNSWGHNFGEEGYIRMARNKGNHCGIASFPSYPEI

IC50 (Dipeptidyl peptidase 1 [1]) [nM] | IC50 (Cathepsin B) [nM] | IC50 (Cathepsin S) [nM] | IC50 (Procathepsin L) [nM] | IC50 (Pro-cathepsin H) [µM] | IC50 (Cathepsin G [2]) [nM] | IC50 (Neutrophil elastase [3]) [µM] | IC50 (Cathepsin G [4]) [µM] | IC50 (Myeloblastin [6]) [µM] | SMILES | further results
> 10000 | 280 | 10 | 430 | > 50 | > 50000 | > 50 | > 50 |  | CS(=O)(=O)C[C@H](N[C@@H](c1ccc(Br)cc1)C(F)(F)F)C(=O)NC1(C#N)CC1 | 
770 | 10 | 7 | 13 | 0.19 |  |  |  |  | CC(C)C[C@H](NC(=O)[C@H]1O[C@@H]1C(=O)O)C(=O)NCCCCN=C(N)N [E-64] | 
 | > 50000 | 33400 | 15500 | > 50 | 90 | 0.15 | 0.69 | 0.15 | N#C[C@@]1(NC(=O)C(N)Cc2sccc2F)C[C@@H]1c1ccccc1 (some centres undefined) | IC50 (Cathepsin G [7]): > 10 µM; IC50 (Neutrophil elastase [5]): 170 nM; IC50 [8]: > 10 µM
450 | 65 | 9 | 10 |  |  |  |  |  | CCC[C@H](NC(=O)C(CC(C)C)NC(=O)c1ccc(-c2ccc(I)cc2)cc1)C(=O)[CH-][N+]#N (some centres undefined) | 
> 30000 | > 50000 | > 50000 | > 50000 | > 50 | > 50000 | > 50 | > 50 | > 50 | N#C[C@]1(NC(=O)C(N)Cc2cccs2)C[C@H]1c1ccccc1.O=C(O)C(F)(F)F (single isomer, unassigned) | Activity (U-937 [13]): 98%; IC50 (Neutrophil elastase [5]): > 30000 nM
> 10000 | 1360 | 1 |  |  |  | 25.5 | 39.8 | 21.2 | CC(C)C[C@@H](NC(=O)N1CCOCC1)C(=O)N[C@@H](/C=C/S(=O)(=O)c1ccccc1)CCc1ccccc1 | 

More lines, now with the values behind:

SMILES | IC50 (Dipeptidyl peptidase 1 [1]) [nM] | IC50 (Cathepsin B) [nM] | IC50 (Cathepsin S) [nM] | IC50 (Procathepsin L) [nM] | IC50 (Pro-cathepsin H) [µM] | IC50 (Cathepsin G [2]) [nM] | IC50 (Neutrophil elastase [3]) [µM] | IC50 (Cathepsin G [4]) [µM] | IC50 (Myeloblastin [6]) [µM] | further results
N#C[C@]1(NC(=O)[C@@H](N)Cc2ccccc2F)C[C@H]1c1ccccc1 | > 220 | > 3000 | 1600 | 560 |  | 1200 | 5.49 | 17.6 | 4.55 | IC50 (Neutrophil elastase [5]): 1900 nM
N#[N+][CH-]C(=O)[C@H](Cc1ccccc1)NC(=O)CN | 51 | > 30000 |  | 25500 | 29 |  |  |  |  | 
N#C[C@]1(NC(=O)C(N)Cc2cncs2)C[C@H]1c1ccccc1 (some centres undefined) | 790 |  |  |  |  |  | 7.93 | > 50 |  | 
C[C@H](N)C(=O)N[C@@H](Cc1ccc(I)cc1)C(=O)C=[N+]=[N-] |  |  |  |  |  |  |  |  |  | inhibition (Dipeptidyl peptidase 1 [9]): 99.6%; Activity (U-937 [10]): 32%; Activity [11]: Active
CCC[C@@H](NC(=O)N1C(=O)C(CC)(CC)[C@@H]1Oc1ccc(C(=O)N2CCN(C)CC2)cc1)c1ccc2c(c1)OCO2 |  |  |  |  |  |  |  |  |  | Activity [11]: inactive
[N-]=[N+]=CC(=O)[C@H](Cc1ccc(I)cc1)NC(=O)CN (H-Gly-[Phe(4-I)]-CHN2) | 1 | 2940 | > 50000 | 29500 | 9.8 |  |  |  |  | IC50 (Cathepsin G [7]): > 50 µM; IC50 (Myeloblastin [12]): > 50 µM; IC50 [8]: > 50 µM
CCOC(=O)[C@H]1O[C@@H]1C(=O)N[C@@H](CC(C)C)C(=O)NCCC(C)C [ALOXISTATIN] |  |  |  |  |  | 1100 | > 10 | > 10 | > 10 | 
Cc1cc(C)cc(CC(NC(=O)C(c2ccccc2)c2ccccc2)C(=O)NCC#N)c1 (centres undefined) |  | 40 | 470 | 90 |  |  | > 50 | > 50 |  | 
[N-]=[N+]=CC(=O)[C@H](Cc1ccccc1)NC(=O)CN (H-Gly-Phe-CHN2) |  |  |  |  |  |  |  |  |  | inhibition (Dipeptidyl peptidase 1 [9]): 100%; Activity (U-937 [10]): 32%

Source: ChEMBL document CHEMBL1156470, “Inhibition of the activation of multiple serine proteases with a cathepsin C inhibitor requires sustained exposure to prevent pro-enzyme processing” (J Biol Chem, 2007)
